Bioassay records deposited in PubChem by several laboratories.
The list is not random: actives were taken first. Their share in the collection is about 5.7%.
Mdm2-MdmX inh – inhibitors of human Mdm2-MdmX association, primary screen, cell-based, luminescence, split luciferase, SaOS-2, uHTS; SaOS-2 split-luciferase Mdm2/MdmX complementation; inhibition, % at 8 µM; Protein Mdm4 (Homo sapiens) + E3 ubiquitin-protein ligase Mdm2 (Homo sapiens), …; actives 3% (n = 330,000);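 active = inhibition of at least 50% at 8 µM in the primary screen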
Target sequence (O15151 whole entry, looked up): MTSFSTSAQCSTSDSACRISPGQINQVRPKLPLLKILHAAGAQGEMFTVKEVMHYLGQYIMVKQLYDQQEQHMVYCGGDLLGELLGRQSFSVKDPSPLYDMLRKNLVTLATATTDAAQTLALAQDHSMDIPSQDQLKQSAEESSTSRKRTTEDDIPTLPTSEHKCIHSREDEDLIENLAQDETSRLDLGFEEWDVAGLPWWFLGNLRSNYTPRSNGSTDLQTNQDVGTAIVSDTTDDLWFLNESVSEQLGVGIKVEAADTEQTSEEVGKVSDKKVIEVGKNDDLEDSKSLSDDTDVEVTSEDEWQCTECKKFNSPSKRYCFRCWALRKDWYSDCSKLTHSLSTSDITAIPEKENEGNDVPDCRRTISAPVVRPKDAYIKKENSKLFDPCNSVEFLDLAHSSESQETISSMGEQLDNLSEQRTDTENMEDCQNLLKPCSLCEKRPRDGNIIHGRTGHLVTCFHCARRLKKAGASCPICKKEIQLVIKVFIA
Target sequence (Q00987 whole entry, looked up): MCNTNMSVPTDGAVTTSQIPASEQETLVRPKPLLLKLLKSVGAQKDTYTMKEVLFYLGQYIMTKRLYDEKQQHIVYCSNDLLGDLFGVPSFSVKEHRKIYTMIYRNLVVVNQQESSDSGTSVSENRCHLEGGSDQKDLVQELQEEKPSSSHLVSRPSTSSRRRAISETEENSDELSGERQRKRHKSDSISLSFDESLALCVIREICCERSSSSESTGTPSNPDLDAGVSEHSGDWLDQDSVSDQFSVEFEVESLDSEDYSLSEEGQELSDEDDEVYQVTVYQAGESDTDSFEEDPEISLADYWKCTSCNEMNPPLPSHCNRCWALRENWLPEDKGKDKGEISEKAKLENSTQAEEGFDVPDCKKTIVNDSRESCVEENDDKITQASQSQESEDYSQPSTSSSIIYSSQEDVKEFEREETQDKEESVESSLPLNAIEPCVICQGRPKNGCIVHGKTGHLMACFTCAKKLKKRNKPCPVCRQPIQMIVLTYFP
Calb FLC – C. albicans growth inhibition with fluconazole, primary screen, CaCi-2 strain, Alamar Blue fluorescence | C. albicans CaCi-2 (fluconazole-resistant clinical isolate) + fluconazole, 48 h | growth inhibition, % (concentration not given with the values) | actives 0.57% (n = 300,000) | AID 1979, 2009;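 active = growth inhibition above about 58% in most replicates, limit read from the data, passing the limit was not always enough; inconclusive = exactly half the replicates above a set limit; inactive = most replicates below a set limit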;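 also: all wells also contain fluconazole at 8 µg/ml as a sub-toxic cotreatment; 0% = median of DMSO wells and 100% = median of geldanamycin control wells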
Beta apoptosis – inhibitors of cytokine-induced beta cell apoptosis, primary screen, luminescence. INS-1E cytokine-induced death, ATP luminescence, 48 h; percent of positive-control rescue, neutral wells zero. protection from apoptosis, % (concentration not given with the values). actives 0.8% (n = 300,000);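 active = Every replicate reaches about 75%, or at least half do and their mean reaches it too, limit read from the data; inconclusive = At least half of replicates reach the limit but their mean does not; inactive = Under half of replicates reach the limit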;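 also: 0% = cytokine-treated negative control wells and 100% = positive control rescue; higher means more ATP so stronger rescue from cytokine killing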
SKKanGAS inh – S. pyogenes SKKanGAS growth inhibitors in kanamycin, primary screen, streptokinase expression inhibitor project, SKKanGAS strain, BacTiter-Glo luminescence | 6 h | inhibition, % at 7.5 µM | actives 1.3% (n = 300,000) | AID 1662, 2009;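 active = mean replicate score, as percent of positive control median, at least 50; inconclusive = mean below 50 but one replicate at or above 50; inactive = mean and every replicate below 50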;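 also: strain carries kanamycin resistance gene driven by streptokinase promoter and grows in 40 µg/ml kanamycin; loss of luminescence reflects streptokinase promoter inhibition or plain growth inhibition; 0% = median of DMSO wells and 100% = positive control at its reference dose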
T cruzi repl – inhibitors of intracellular T. cruzi growth, primary screen, luminescence, NIH3T3 host cells; T. cruzi beta-gal in NIH3T3, 90 h; inhibition, % (concentration not given with the values); actives 1.4% (n = 300,000);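 active = mean inhibition across valid replicates above about 55%, limit read from the data; inconclusive = mean below that limit but half or more replicates reach it; inactive = mean below it, under half of replicates reach it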;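 also: signal also drops with host cell toxicity which is not excluded here; 0% = plate median of DMSO wells and 100% = zero luminescence signal; higher percent means less beta-gal luminescence so fewer parasites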
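Test system: β-gal T. cruzi (Tulahuen C4) inside NIH/3T3 cells / Quantity: 5,000 cells/well / Measured by: luminescence from GalScreen with 0.05% NP40, read after 60 min / Medium: DMEM plus 2% FBS / Measure: parasite load inhibition, % / Reagent: Tulahuen C4 trypomastigotes, 5000/well / Schedule: co-culture of at least 90 h after 3 h attachment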
CSC inhib – cancer stem cell viability inhibitors, primary screen, luminescence; cancer stem cell-like cells viability; inhibition, % at 7.5 µM; actives 1.1% (n = 300,000); AID 2717, 2010; in the data active = inhibition above about 75%; inconclusive = no clear call, values can overlap the other calls; tested in HMLE shEcad cells
Mdm2-MdmX conf – Mdm2-MdmX complex disruptors, retested hits, confirmation, luminescence, single concentration; actives 55% (n = 10,000); shares compounds with Mdm2-MdmX inh; Mdm2-MdmX binding, luminescent assay; AID 489028, 2010; inhibition, % at 8 µM; in the data active = inhibition above about 40%
FLuc counter – full-length luciferase signal inhibition, confirmation, counter-screen for Mdm2/MdmX interaction inhibitor project, cell-based, single concentration, SaOS-2 | shares compounds with Mdm2-MdmX inh | SaOS-2 full-length luciferase counterscreen, luminescence | inhibition, % at 8 µM | actives 77% (n = 6,200) | AID 504607, 2011;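 active = mean inhibition at 8 µM reaching about 37%, which flags the compound as non-specific, limit read from the data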;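 also: p53-null SaOS-2 cells with luciferase driven by a doxycycline-inducible promoter; compound on cells about two nights before reading with doxycycline added after day one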
Starred values were filed as active, the others as inactive; ? = inconclusive; / = no result shown; ! = repeats disagree.

SMILES	Mdm2-MdmX inh	Calb FLC	Beta apoptosis	SKKanGAS inh	T cruzi repl	CSC inhib	Mdm2-MdmX conf	FLuc counter
COc1cc2ccccc2cc1C(=O)Nc1sc2c(c1C(N)=O)CCN(C(C)C)C2	100.1*	-2.2	111.9*	0.6	16.0	95.0*	42.2*	48.4*
S=C1NCCc2ccc(Cl)cc2C1c1ccccc1Cl (configuration not stated)	3.6	-37.1	-0.1	0.3	5.3	10.8	/	/
Cc1ccc(N/C(N)=N/c2nc(CSc3nnc(C)s3)cc(=O)[nH]2)c(C)c1	60.0*	0.6	21.3	-6.0	-17.5	4.8	55.6*	67.8*
COCCSc1nnc(NC(=O)c2ccc([N+](=O)[O-])cc2)s1	-19.3	43.1	0.9	2.2	-7.5	3.6	/	/
CNC(=O)c1cccnc1Nc1cccc(C(F)(F)F)c1	12.6	23.6	-2.9	-7.7	15.2	/	/	/
N/C(=N\NC(=O)c1sccc1OCc1ccc(Cl)cc1Cl)c1ccccn1	61.8*	?	77.9*	?	46.2	-2.7	65.5*	35.1
COc1ccc2nc(SCC(=O)Nc3ccc(S(=O)(=O)N4CCCC4)cc3)c(C#N)cc2c1	13.3	-1.1	16.1	-3.7	28.0	7.7	/	/
COc1ccc(C2CC(c3ccc(C)o3)=NN2C(C)=O)cc1 (configuration not stated)	-52.4	-14.0	0.1	0.5	7.5	/	/	/
Cc1c(C(=O)OCCOC(C)C)[nH]c2c1C(=O)CC(c1ccco1)C2 (configuration not stated)	63.8*	2.4	39.7	-0.6	1.3	53.9	48.4*	86.2*
CCN(CC(=O)NCc1cccs1)C(=O)/C=C/c1ccc(OC)c(OC)c1	-1.2	3.6	0.3	-3.5	-6.4	-2.2	/	/
N=c1ccn2c(n1)O[C@H]1[C@H](O)[C@@H](CO)O[C@H]12	60.6*	-1.5	1.2	?	17.1	30.4	63.9*	45.7*
Cc1cc(NC(=O)c2ccccc2F)n(C(C)(C)C)n1	2.8	-29.2	-2.8	-2.3	-16.5	-0.3	/	/
CCN(CC)CCCN=C1N[C@@H](c2cccc(C(F)(F)F)c2)C(C(=O)OC)=C(C)N1CC	99.6*	/	-0.6	/	/	/	74.5*	30.4
COc1ccc(C(C#N)c2nc3ccccc3nc2Cl)cc1 (configuration not stated)	51.8*	3.6	-4.3	-3.2	-21.3	6.3	19.1	/
COC(=O)c1cc(=O)n(Cc2ccc3c(c2)OCO3)c(=Nc2ccc(F)cc2)s1	56.7*	-3.1	1.0	-4.5	-9.3	43.0	31.2	/
Cc1cc2cc(CCNC(=O)C(C)C)c(=O)[nH]c2cc1C	8.2	7.4	/	-9.6	1.1	-5.6	/	/
CC[C@]12c3[nH]c4ccc(Cl)cc4c3CCN1C(=O)[C@@H](CC(=O)NCC13CC4CC(CC(C4)C1)C3)C[C@@H]2C(=O)N1CCN(C(=O)C2CC2)CC1	62.3*	/	/	/	/	/	52.3*	52.6*
CC(C)n1c(SCC(=O)Nc2nc3c(s2)CCCC3)nc2c1c(=O)n(C)c(=O)n2C	59.5*	-0.4	7.6	10.7	-20.2	11.5	36.1	39.9*
COCCN1C(=S)N[C@@H](c2cccc(F)c2)C(C(=O)OC)=C1C	59.4*	-0.3	-9.4	15.5	0.4	27.2	27.1	/
CCN1CCN(CCNC(=O)c2ccc(CS(=O)c3ccc(Br)cc3)o2)CC1 (configuration not stated)	24.2	47.9	-4.6	28.7	12.1	8.2	/	/
O=C(CSc1cccc(C(F)(F)F)c1)Nc1ccc(N2CCOCC2)cc1	13.8	/	8.5	/	/	0.3	/	/
CN(c1ccccc1)S(=O)(=O)c1ccc(Cl)nc1	14.5	3.8	-2.2	-3.7	-1.8	6.1	/	/
Cc1ccc(Nc2nnc(SCC(=O)c3c(N)n(C4CC4)c(=O)[nH]c3=O)s2)cc1C	70.5*	/	1.8	/	/	14.4	4.0	/
CC(C)CN(C(=O)COc1ccc(C(C)(C)C)cc1)C1CCS(=O)(=O)C1 (configuration not stated)	22.8	1.5	-4.4	-1.5	2.7	-4.0	/	/
CCOc1ccc(NC(=O)CSc2nc3ccccc3nc2N2CC(C)OC(C)C2)cc1 (configuration not stated)	11.6	-1.4	5.6	7.1	26.2	5.8	/	/
SMILES	Mdm2-MdmX inh	Calb FLC	Beta apoptosis	SKKanGAS inh	T cruzi repl	CSC inhib	Mdm2-MdmX conf	FLuc counter
O=C(CN1C(=O)NC2(CCCC2)C1=O)NNC(=O)c1ccccc1	13.1	/	-4.0	-14.6	-5.1	-14.9	/	/
CCN(CC)CC(O)Cn1c(C)c(-c2ccccc2)c2cc([N+](=O)[O-])ccc21 (configuration not stated)	35.3	0.8	0.9	2.4	31.1	21.2	/	/
Nc1c(C(=O)Nc2ccccc2)c2nc3ccccc3nc2n1CCCN1CCOCC1	67.0*	16.3	2.3	15.5	26.8	97.9*	28.9	/
O=C(Oc1ccc2c(c1)OCO2)c1cc2c(s1)CCC2	97.1*	-14.0	9.2	3.9	-8.2	-2.2	78.0*	21.1
Cc1ccc(C(=O)COC(=O)[C@@H](NC(=O)c2ccco2)C(C)C)s1	6.6	/	-4.7	/	/	-15.6	/	/
CC(NCc1ccc(OCc2ccc(Cl)cc2)cc1)C(O)c1ccccc1 (configuration not stated)	100.4*	-2.6	35.3	14.3	45.3	102.0*	60.1*	51.7*
CC1(C)CC2CC(C)(CN2S(=O)(=O)c2ccc(F)cc2F)C1 (configuration not stated)	-0.1	/	-0.6	/	/	4.4	/	/
Cc1cc(C(=O)OCC(=O)NCc2ccc(F)cc2)c2ccccc2n1	17.6	/	-5.2	/	/	/	/	/
COc1ccc(-n2nnc3c(=O)n(CC(=O)Nc4ccc5c(c4)OCCO5)cnc32)cc1OC	79.9*	8.4	10.2	27.1	-13.8	-27.1	14.7	/
CCN(CC(=O)Nc1cccc(OC)c1)C(=O)c1cnc(Cl)c(Cl)c1	3.9	-2.6	1.0	-5.2	0.7	-17.1	/	/
CC(=O)N1c2ccc(F)c(F)c2C[C@H]1C	1.6	/	-2.1	/	/	14.1	/	/
COc1cc(-c2nc3ccc(N4CCN(C)CC4)cc3[nH]2)cc(OC)c1OC	78.5*	0.6	-0.4	-3.3	21.0	-9.6	65.0*	73.0*
COc1ccccc1CNC(=O)CN1C(=O)NC2(CCOc3ccccc32)C1=O (configuration not stated)	15.2	/	1.6	/	/	4.7	/	/
COC(=O)c1[nH]c2c(c1C)C(=O)CC(c1cccs1)C2 (configuration not stated)	60.3*	-10.4	16.7	-1.8	11.7	1.7	58.0*	73.6*
COc1ccc(-c2ocnc2C(=O)NCc2nn(-c3ccccc3)nc2C)cc1	44.2	12.2	65.6	-7.7	/	14.5	/	/
